Experimental data of several laboratories.
Lines come from different studies, so protocols differ.
LRRK2: Leucine-rich repeat serine/threonine-protein kinase 2 (LRRK2, Homo sapiens, UniProt Q5S007)
LRRK2 G2019S: Leucine-rich repeat serine/threonine-protein kinase 2 (LRRK2, Homo sapiens, UniProt Q5S007, G2019S)

Compound	target	assay	setting	measurement	result
O=C(O)c1cc(-c2ccc(C3CCNCC3)cc2)c2ccc(-c3ccc(C(F)(F)F)cc3)cc2c1	LRRK2	cell-free assay, competition with immobilised ligand	1 µM	remaining binding	100%
Cc1cnn2ncc(-c3ccnc(N(C)C)n3)c2c1	LRRK2	binding	1 µM	remaining binding	47%
Cc1ccc(C(=O)Nc2ccc(CN3CCN(C)CC3)c(C(F)(F)F)c2)cc1C#Cc1cnc2cccnn12	LRRK2	enzyme activity, inhibitor	23.5 nM	remaining activity	83%
COc1cc2nccc(Oc3ccc(NC(=O)c4c5n(n(-c6ccc(F)cc6)c4=O)CCCC5)cc3)c2cc1OC	LRRK2	enzyme activity, inhibitor	0.1 µM	inhibition	0%
CN(c1nccc(-c2cnn3ncccc23)n1)C1CC1	LRRK2 G2019S	binding	1 µM	remaining binding	100%
Cc1ccc(Nc2nccc(N(C)c3ccc4c(C)n(C)nc4c3)n2)cc1S(N)(=O)=O	LRRK2	enzyme activity, inhibitor	0.5 µM	remaining activity	109%
Nc1c(C(=O)NCc2ccc(C(=O)NCCCC3CCCCC3)cc2)cnn1-c1ccccc1	LRRK2	binding, competition with immobilised ligand	1 µM	remaining binding	39%
Cc1cc(NC(=O)c2cccc3cc(-c4cccc5[nH]nc(N)c45)ccc23)ccc1F	LRRK2	enzyme activity, inhibitor	0.1 µM	activity vs control	98%
CC(C)CC(=O)N1CCc2nc(-c3ccc(Br)cc3)nc(N(C)Cc3ccccc3)c2C1	LRRK2 G2019S	cell-free assay, competition with immobilised ligand	0.1 µM	remaining binding	100%
CC1CCCN1c1nccc(-c2cnn3ncccc23)n1 (centres unmarked)	LRRK2	binding	1 µM	remaining binding	100%
N#Cc1ccc(Nc2ccc3[nH]c(=O)[nH]c3c2)c(Cl)c1	LRRK2 G2019S	cell-free assay, competition with immobilised ligand	1 µM	remaining binding	93%
CN(C)C1CCN(CC#Cc2nn(C3CCCC3)c3nc(NCc4ccccc4)ncc23)C1 (centres unmarked)	LRRK2	enzyme activity, inhibitor, FRET	0.1 µM	inhibition	-1%
N[C@@H]1CCN(c2nccc(-c3cnn4ncccc34)n2)C1	LRRK2	binding	1 µM	remaining binding	100%
COc1cc(-c2cn(C3CCc4c(F)cccc4N(CC(F)(F)F)C3=O)nn2)ccc1-n1cnc(C)c1 (centres unmarked)	LRRK2 G2019S	cell-free assay, competition with immobilised ligand	1 µM	remaining binding	100%
COc1ccnn2ncc(-c3ccnc(N(C)C)n3)c12	LRRK2	binding	1 µM	remaining binding	56%
COc1cc(-c2cc(-c3ccc(N4CCNCC4)cc3)cnc2N)cc(OC)c1OC	LRRK2	enzyme activity, inhibitor	0.1 µM	inhibition	6%
CN(C)C(=O)Cn1cc(-c2nc(C3(c4ccc(-c5cnc(N)nc5)cc4)CC3)no2)cn1	LRRK2	cell-free assay, competition with immobilised ligand	1 µM	remaining binding	100%
Cc1ccc(NC(=O)c2ccc(C)c(C(F)(F)F)c2)cc1C#Cc1nn(C2CCC(O)CC2)c2ncnc(N)c12 (centres unmarked)	LRRK2	cell-free assay	10 µM	remaining signal	15%
N#CCCc1ccc2c(c1)-c1[nH]c3ccc([N+](=O)[O-])cc3c1CC(=O)N2	LRRK2	cell-free assay	0.5 µM	remaining signal	73.8%
O=C(Nc1cnn(-c2csc(C(=O)NC3COC3)c2)c1)Nc1ccccc1Cl	LRRK2	enzyme activity, inhibitor	5 µM	remaining activity	88.2%
Cc1ccc(NC(=O)c2ccc(CN3CCN(C)CC3)cc2)cc1Nc1nc(-c2cccnc2)cs1	LRRK2	cell-free assay	0.5 µM	remaining signal	107%
O=C(O)[C@@H]1[C@@H](Cn2nnc3ccccc3c2=O)CC[C@H]1C(=O)c1ccc(OCCC2CCOCC2)cc1	LRRK2 G2019S	cell-free assay, competition with immobilised ligand	1 µM	remaining binding	100%
c1cnn2ncc(-c3ccnc(N4CCC45COC5)n3)c2c1	LRRK2 G2019S	binding	1 µM	remaining binding	21%
CC(C)(C)c1nc2c(s1)c1nc(N)ncc1c1ccc(NS(=O)(=O)c3c(F)cccc3F)c(F)c12	LRRK2	enzyme activity, inhibitor, radiometric	1 µM	remaining activity	93%
Cc1c(C(=O)O)cc(-c2ccc(C3CCNCC3)cc2)c2ccc(-c3ccc(C(F)(F)F)cc3)cc12	LRRK2 G2019S	binding, competition with immobilised ligand	1 µM	remaining binding	100%
Nc1ncnc2occ(-c3ccc(NC(=O)Nc4cc(C(F)(F)F)ccc4F)cc3)c12	LRRK2 G2019S	cell-free assay, inhibitor	20 µM	remaining signal	12%
